Consider six compounds from ChEMBL document CHEMBL1821632 (2011).

Structures are written as SMILES. The source made the active and inactive calls. The calls are words filed in the database; no cut-off is given here.

The test system of assay [1] is Lipid bilayer. The assay is described as follows: Binding affinity to dipalmitoyl phosphatidyl choline lipid bilayer assessed as decrease in pre-transition temperature by DSC technique. A general note: Differential scanning calorimetry records heat flow against a reference as temperature is scanned.
The test system of assay [2] is Lipid bilayer. Briefly: Binding affinity to dipalmitoyl phosphatidyl choline lipid bilayer assessed as decrease in pre-transition temperature at compound to lipid molar ratio of 1:1 by DSC technique. Put shortly:
(§1)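 DPPC bilayers carried additive at additive:lipid molar ratios of 0:100, 1:5, 1:2 or 1:1. Samples were degassed under vacuum and scanned by DSC from 20 to 60 °C at 10 °C/h. The pre-transition and main transition (Tm) temperatures were read from the thermograms and compared with the additive-free lipid.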

In assay [3] the test system is Lipid bilayer. Briefly: Binding affinity to dipalmitoyl phosphatidyl choline lipid bilayer assessed as decrease in pre-transition temperature at compound to lipid molar ratio of 1:5 by DSC technique. In outline: as §1
Assay [4] is described as follows: (§2) Antifertility activity against goat epididymis sperm cells assessed as loss of sperm motility at 1.25 mM by Sander-Cramer test. The assay is classed as functional, Capra hircus. In outline: (§3)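 Sperm came from the cauda epididymis of goats. Tissue pieces were allowed to settle out, and the cells were washed, pelleted and resuspended in buffer. Cells were diluted in Dulbecco buffer (control) or in 1.25 mM drug solution. Motility was scored by the Sander-Cramer method, examining at least six microscope fields per slide at 1 h and 2 h of incubation.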

For assay [5], the system named is Lipid bilayer. The assay is described as follows: Binding affinity to dipalmitoyl phosphatidyl choline lipid bilayer assessed as decrease in main transition temperature at compound to lipid molar ratio of 1:1 by DSC technique. In outline: as §1
Assay [6] relates to Lipid bilayer. The assay is described as follows: Binding affinity to dipalmitoyl phosphatidyl choline lipid bilayer assessed as decrease in main transition temperature by DSC technique.
Assay [7] relates to Sperm. Briefly: Antifertility activity against goat epididymis sperm cells assessed as inhibition of sperm motility at 1.25 mM after 1 hr by Sander-Cramer test. Particulars: Capra hircus. Type of assay: functional. In outline: as §3
Assay [8] has as its system Lipid bilayer. The assay is described as follows: Binding affinity to dipalmitoyl phosphatidyl choline lipid bilayer assessed as decrease in main transition temperature at compound to lipid molar ratio of 1:5 by DSC technique. Put shortly: as §1
In assay [9] the test system is Sperm. The assay is described as §2. Type of assay: functional. The following applies: Capra hircus. Put shortly:
as §3

`O=C(O)c1cc(/N=N/c2ccc(S(=O)(=O)Nc3ccccn3)cc2)ccc1O`: the outcome with Lipid bilayer [1], in the assay with Lipid bilayer [2] and in the assay with Lipid bilayer [3] was Active.

For `CCOC(=O)C1=C(C)NC(C)=C(C(=O)OCC)C1c1ccccc1`, the result in the assay with Lipid bilayer [1], in the assay on Lipid bilayer [2] and with Lipid bilayer [3] was Active. Further, in [4], the Activity came out at 25%.

As to `CCOC(=O)C1=C(C)NC(C)=C(C(=O)OCC)C1c1ccc(O)cc1`, the Tm in the assay on Lipid bilayer [5], in the assay on Lipid bilayer [6] and with Lipid bilayer [8] was 4.25 °C throughout. In addition, the result in the assay on Lipid bilayer [1], with Lipid bilayer [2] and in the assay with Lipid bilayer [3] was Active. In the assay with Sperm [7], the inhibition result was “Active”.

Turning to `CCOC(=O)C1=C(C)NC(C)=C(C(=O)OCC)C1c1ccc(Cl)cc1`, the result in the assay with Lipid bilayer [1], in the assay with Lipid bilayer [2] and in the assay with Lipid bilayer [3] was Active. Besides, the Activity in assay [4] amounted to 25%.

Take `CCOC(=O)C1=C(C)NC(C)=C(C(=O)OCC)C1c1ccccc1O`: the result in the assay with Lipid bilayer [1], in the assay on Lipid bilayer [2] and with Lipid bilayer [3] was Active. Also, the inhibition result in the assay on Sperm [9] is “Active”.

Regarding `COC(=O)C1=C(C)NC(C)=C(C(=O)OC)C1c1ccccc1[N+](=O)[O-]`, the result in the assay on Lipid bilayer [1], with Lipid bilayer [2] and in the assay with Lipid bilayer [3] was Active.
